The source made the active and inactive calls. The calls are words filed in the database; no cut-off is given here.
What was measured:
HT-29 = assay: Cytotoxicity against human HT-29 cells incubated for 72 hrs by MTT assay; assay type: functional, cell-based; details: HT-29, 72 h
Outline: (§1)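 Cells seeded at 4000/well, incubated overnight, then exposed to a range of concentrations, or DMSO vehicle, for 72 h. MTT (5 mg/mL solution) added for 4 h and formazan dissolved in DMSO. Absorbance read at 570 nm, and IC50 derived from the curves. Tumor lines were grown in RPMI 1640; HUVEC, HaCaT and LO2 were grown in DMEM, each with 10% FBS at 37 °C and 5% CO2.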

SW-620 = assay: Cytotoxicity against human SW-620 cells incubated for 72 hrs by MTT assay; assay type: functional, cell-based; details: SW-620, 72 h; outline: as §1
[1] = Cytotoxicity against human HaCaT cells incubated for 72 hrs by MTT assay; assay type: toxicity, cell-based; outline: as §1
HCT-116 = assay: Cytotoxicity against human HCT-116 cells incubated for 72 hrs by MTT assay; assay type: functional, cell-based; details: HCT-116, 72 h; outline: as §1
MDA-MB-231 = assay: Cytotoxicity against human MDA-MB-231 cells incubated for 72 hrs by MTT assay; assay type: functional, cell-based; details: MDA-MB-231, 72 h; outline: as §1
[2] = Cytotoxicity against HUVEC incubated for 72 hrs by MTT assay; assay type: toxicity, cell-based; details: human, HUVEC cells; outline: as §1
[3] = Cytotoxicity against human L02 cells incubated for 72 hrs by MTT assay; assay type: toxicity, cell-based; outline: as §1
NCI-H460 [4] = assay: Cytotoxicity against human NCI-H460 cells incubated for 72 hrs by MTT assay; assay type: functional, cell-based; details: NCI-H460, 72 h; outline: as §1
NCI-H1975 [5] = assay: Cytotoxicity against human NCI-H1975 cells incubated for 72 hrs by MTT assay; assay type: functional, cell-based; details: NCI-H1975, 72 h; outline: as §1
[6] = Toxicity in BALB/c nude mouse xenografted with human NCI-H1975 cells assessed as morphological change in kidney at 0.2 mg/kg administered ip, qd for 2 weeks; details: in vivo, 336 h
NCI-H460 [7] = assay: Induction of apoptosis in human NCI-H460 cells assessed as necrotic cells at 0.01 uM measured after 48 hrs by Annexin V-FITC/PI staining method (reference value: 1.59%); assay type: functional
[8] = Toxicity in BALB/c nude mouse xenografted with human NCI-H1975 cells assessed as decreased spermatogenic cells at 0.2 mg/kg administered ip, qd for 2 weeks; details: in vivo, 336 h
NCI-H460 [9] = assay: Induction of apoptosis in human NCI-H460 cells assessed as viable cells at 0.1 uM measured after 48 hrs by Annexin V-FITC/PI staining method (reference value: 86.4%); assay type: functional; details: read-out: Activity
NCI-H460 [10] = assay: Induction of apoptosis in human NCI-H460 cells assessed as viable cells at 0.01 uM measured after 48 hrs by Annexin V-FITC/PI staining method (reference value: 86.4%); assay type: functional; details: read-out: Activity
NCI-H460 [11] = assay: Induction of ROS accumulation in human NCI-H460 cells measured upto 100 nM after 42 to 48 hrs by DCFH-DA staining based flow cytometric analysis; assay type: functional, cell-based; details: time 42-48 hrs
Outline: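 NCI-H460 cells exposed for 42 h or 48 h, then suspended in 1% BSA DPBS. DCFH-DA (from a 10 mM stock) added and incubated 30 min in the dark, followed by washing. DCF fluorescence taken from flow-cytometry histograms and expressed as percentage relative to untreated control.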

[12] = Stability in mouse serum measured after 8 hrs by HPLC analysis; assay type: ADME, cell-free
NCI-H460 [13] = assay: Induction of apoptosis in human NCI-H460 cells assessed as early apoptotic cells at 0.1 uM measured after 48 hrs by Annexin V-FITC/PI staining method (reference value: 3.46%); assay type: functional
NCI-H460 [14] = assay: Induction of apoptosis in human NCI-H460 cells assessed as necrotic cells at 1 uM measured after 48 hrs by Annexin V-FITC/PI staining method (reference value: 1.59%); assay type: functional
NCI-H460 [15] = assay: Induction of apoptosis in human NCI-H460 cells assessed as late apoptotic cells at 0.01 uM measured after 48 hrs by Annexin V-FITC/PI staining method (reference value: 8.57%); assay type: functional
[16] = Toxicity in BALB/c nude mouse xenografted with human NCI-H1975 cells assessed as morphological change in heart at 0.2 mg/kg administered ip, qd for 2 weeks; details: in vivo, 336 h
NCI-H460 [17] = assay: Induction of apoptosis in human NCI-H460 cells assessed as viable cells at 1 uM measured after 48 hrs by Annexin V-FITC/PI staining method (reference value: 86.4%); assay type: functional; details: read-out: Activity
NCI-H460 [18] = assay: Induction of mitochondrial membrane potential loss in human NCI-H460 cells by flow cytometric analysis; assay type: functional, cell-based
Outline: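 Treated NCI-H460 cells suspended in 1% BSA DPBS and stained with TMRE (from a 1 mM stock) for 20 min in the dark. Cells then washed and resuspended in 1% BSA DPBS. Relative TMRE fluorescence intensity taken as the readout of membrane potential.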

NCI-H1975 [19] = assay: Antitumor activity against human NCI-H1975 cells xenografted in BALB/c nude mouse assessed as tumor growth inhibition at 0.2 mg/kg, ip, qd for 2 weeks relative to control; details: NCI-H1975, 336 h, read-out: TGI
NCI-H460 [20] = assay: Down regulation of RNA polymerase II in human NCI-H460 cells measured after 48 hrs by Western blotting analysis; assay type: functional, cell-based
Outline: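 NCI-H460 cells treated for 48 h, harvested by trypsinization and lysed on ice in NP-40 buffer (50 mmol/L Tris pH 8.0, 150 mmol/L NaCl, 1% NP-40). Protein quantified by BCA and resolved by SDS-PAGE. Blots probed for RNA Pol II (1:1000), with GAPDH as loading control, and detected by chemiluminescence.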

[21] = Octanol-water partition coefficient, logD of the compound in PBS at pH 7.4 by liquid chromatography based mass spectrometric analysis; assay type: physicochemical
Outline: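 Shake-flask method: 3.0 mg compound dissolved in PBS-saturated n-octanol and rotated 24 h at room temperature. The octanol phase was then mixed with octanol-saturated PBS, rotated another 24 h and centrifuged. Both phases quantified by LC-MS against a standard curve, and log P = log(C octanol/C water).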

[22] = Toxicity in BALB/c nude mouse xenografted with human NCI-H1975 cells assessed as reduction of cytoplasmic nuclei at 0.2 mg/kg administered ip, qd for 2 weeks; details: in vivo, 336 h
NCI-H460 [23] = assay: Induction of apoptosis in human NCI-H460 cells assessed as early apoptotic cells at 0.01 uM measured after 48 hrs by Annexin V-FITC/PI staining method (reference value: 3.46%); assay type: functional
[24] = Toxicity in BALB/c nude mouse xenografted with human NCI-H1975 cells assessed as morphological change in lung at 0.2 mg/kg administered ip, qd for 2 weeks; details: in vivo, 336 h
NCI-H460 [25] = assay: Induction of apoptosis in human NCI-H460 cells assessed as late apoptotic cells at 0.1 uM measured after 48 hrs by Annexin V-FITC/PI staining method (reference value: 8.57%); assay type: functional
[26] = Toxicity in BALB/c nude mouse xenografted with human NCI-H1975 cells assessed as reduction of cytoplasmic vacuoles at 0.2 mg/kg administered ip, qd for 2 weeks; details: in vivo, 336 h
NCI-H460 [27] = assay: Induction of apoptosis in human NCI-H460 cells assessed as late apoptotic cells at 1 uM measured after 48 hrs by Annexin V-FITC/PI staining method (reference value: 8.57%); assay type: functional
[28] = Toxicity in BALB/c nude mouse xenografted with human NCI-H1975 cells assessed as irregular spermatogenic tubules at 0.2 mg/kg administered ip, qd for 2 weeks; details: in vivo, 336 h
[29] = Toxicity in BALB/c nude mouse xenografted with human NCI-H1975 cells assessed as morphological change in liver at 0.2 mg/kg administered ip, qd for 2 weeks; details: in vivo, 336 h
NCI-H460 [30] = assay: Induction of apoptosis in human NCI-H460 cells assessed as early apoptotic cells at 1 uM measured after 48 hrs by Annexin V-FITC/PI staining method (reference value: 3.46%); assay type: functional
[31] = Toxicity in BALB/c nude mouse xenografted with human NCI-H1975 cells assessed as degeneration of inter tube connective tissue at 0.2 mg/kg administered ip, qd for 2 weeks; details: in vivo, 336 h
NCI-H460 [32] = assay: Induction of apoptosis in human NCI-H460 cells assessed as necrotic cells at 0.1 uM measured after 48 hrs by Annexin V-FITC/PI staining method (reference value: 1.59%); assay type: functional

CC(C)[C@]12O[C@H]1[C@@H]1O[C@]13[C@]1(O[C@H]1C[C@H]1C4=C(CC[C@@]13C)C(=O)OC4)[C@@H]2OC(=O)CCC(=O)OC[C@H]1OC(O)[C@H](O)[C@@H](O)[C@@H]1O (stereo not given in full) showed an IC50 (HT-29) of 4280 nM, an IC50 (SW-620) of 5200 nM and an IC50 at 72 h [1] of 3900 nM. It also gave an IC50 (HCT-116) of 2280 nM, an IC50 (MDA-MB-231) of 6620 nM and an IC50 at 72 h [2] of 2020 nM. It also gave an IC50 at 72 h [3] of 1420 nM, an IC50 (NCI-H460 [4]) of 1070 nM and an IC50 (NCI-H1975 [5]) of 1140 nM.
For CC(C)[C@]12O[C@H]1[C@@H]1O[C@]13[C@]1(O[C@H]1C[C@H]1C4=C(CC[C@@]13C)C(=O)OC4)[C@@H]2O [TRIPTOLIDE], the Activity [6] was “Non-Toxic”, the Activity (NCI-H460 [7]) was 2.2% and the Activity [8] was “Toxic”. For the same compound, the viability at 0.1 µM (NCI-H460 [9]) was 29.5%, the viability at 0.01 µM (NCI-H460 [10]) was 87.8% and the Activity (NCI-H460 [11]) was “Active”. For the same compound, the IC50 (HT-29) was 47 nM, the IC50 (SW-620) was 163 nM and the Stability [12] was “Unstable”. For the same compound, the Activity (NCI-H460 [13]) was 42.2%, the Activity (NCI-H460 [14]) was 2.34% and the Activity (NCI-H460 [15]) was 3.17%. For the same compound, the Activity [16] was “Non-Toxic”, the viability at 1 µM (NCI-H460 [17]) was 25.1% and the Activity (NCI-H460 [18]) was “Active”. For the same compound, the inhibition in vivo at 0.2 mg/kg (NCI-H1975 [19]) was 28.6%, the IC50 at 72 h [1] was 27 nM and the Activity (NCI-H460 [20]) was “Active”. For the same compound, the logD [21] was -0.56, the Activity [22] was “Toxic” and the Activity (NCI-H460 [23]) was 6.84%. For the same compound, the IC50 (HCT-116) was 46 nM, the IC50 (MDA-MB-231) was 51 nM and the Activity [24] was “Non-Toxic”. The IC50 at 72 h [2] was 44 nM, the Activity (NCI-H460 [25]) was 24.4% and the IC50 at 72 h [3] was 16 nM. For the same compound, the Activity [26] was “Toxic”, the IC50 (NCI-H460 [4]) was 14 nM and the Activity (NCI-H460 [27]) was 5.7%. The Activity [28] was “Toxic”, the IC50 (NCI-H1975 [5]) was 2 nM and the Activity [29] was “Non-Toxic”. The Activity (NCI-H460 [30]) was 56.8%, the Activity [31] was “Toxic” and the Activity (NCI-H460 [32]) was 3.85%.
In the case of CC(C)[C@]12O[C@H]1[C@@H]1O[C@]13[C@]1(O[C@H]1C[C@H]1C4=C(CC[C@@]13C)C(=O)OC4)[C@@H]2OC(=O)CCC(=O)O[C@H]1[C@H](O)[C@@H](CO)OC(O)[C@@H]1O (stereo not given in full), the IC50 (HT-29) is reported as 5180 nM, the IC50 (SW-620) is reported as 2550 nM and the IC50 at 72 h [1] is reported as 4830 nM. For the same compound, the logD [21] was -0.772, the IC50 (HCT-116) was 2710 nM and the IC50 (MDA-MB-231) was 2430 nM. It also gave an IC50 at 72 h [2] of 4930 nM, an IC50 at 72 h [3] of 1380 nM and an IC50 (NCI-H460 [4]) of 1630 nM. The IC50 (NCI-H1975 [5]) was 2210 nM.
